FN deposit inh = fibronectin deposition inhibition; inhibition, % at 12.6 µM; AH1F fibroblasts, Alexa488-fibronectin deposition fluorescence, overnight; 350,000 compounds, 0.086% hits; AID 743247;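 active = mean inhibition across replicates of 30% or more, regardless of how many single replicates reach that level; inconclusive = mean under 30% yet at least half of replicates reach 30%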;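 note: positive control wells lacked labelled fibronectin entirely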
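material = AH1F fibroblast monolayer depositing Alexa488-labelled fibronectin into matrix | amount = 10000 AH1F cells/well | buffer or medium = DMEM plus 2% serum, read in PBS | incubation = 1 h cell adhesion before compound, then overnight fibronectin incubation | detection = fluorescence at 485 nm excitation, 525 nm emission | evaluation = percent inhibition as loss of matrix-bound fibronectin fluorescence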
HIV Env fusion = blocks HIV Env-driven cell-cell fusion | 360,000 compounds, 1.1% hits | HeLa-JRFL Env/CEM21 cell fusion, luciferase | inhibition, % at 12.3 µM;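 active = mean replicate inhibition score of at least 50 and every replicate individually at or above 50; inconclusive = only one of the two criteria met; inactive = mean below 50 and not all replicates reaching 50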;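 note: 0% = plate neutral controls and 100% = maraviroc near 300 nM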
DENV2 CPE = DENV2-induced cell death inhibition. DENV2-infected cells, cytopathic effect rescue, plate reader. CPE inhibition, % at 9.99 µM. 350,000 compounds, 1.7% hits; in the data active = CPE inhibition above about 20%, passing the limit was not always enough; inconclusive = no clear call, values can overlap the other calls; tested in BHK-21 cells;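 note: 0% = median of neutral control wells and 100% = median of positive control wells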
PGC1a acetyl inh = lowers PGC1a acetylation signal in U2OS cells. inhibition, % at 15.6 µM. AID 651687. AlphaScreen anti-acetyl-lysine; with virally co-expressed GCN5 acetyltransferase. 350,000 compounds, 0.17% hits;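 active = every replicate shows inhibition of at least 40%; inconclusive = mean inhibition at least 40% but some replicate below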;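 note: 0% = neutral control wells and 100% = positive control wells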
Ecoli rRNA inh = inhibits bacterial ribosomal RNA function over humanized ribosomes; E. coli WT GFP vs humanized-ribosome RFP mutants, fluorescence, 24 h; hits give low values; DMSO median 0, no signal -100; GFP signal change (wild-type ribosome), % (no concentration beside the values); 350,000 compounds, 1.6% hits;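 active = significant combined selectivity score with lowered wild-type GFP, culture density cut under 30%, mutant RFP and density less affected; inactive = any of these conditions unmet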
PglD inh = PglD (C. jejuni) enzyme inhibition. AID 602405. inhibition, % at 12.5 µM. 360,000 compounds, 0.098% hits. purified PglD enzyme, DTNB colorimetric CoA detection; in the data active = inhibition above about 16%, passing the limit was not always enough; inconclusive = no clear call, values can overlap the other calls
* marks the source's active call; other numbers are inactive results; ? = inconclusive; · = not tested or not shown; [ ] = dose if it differs, or a comment. This is a sample that favours compounds with a hit; in the whole collection about 3.5% have one here.

SMILES | FN deposit inh | HIV Env fusion | DENV2 CPE | PGC1a acetyl inh | Ecoli rRNA inh | PglD inh
COc1cccc(/C=C2\SC(=S)N(C(C(=O)O)c3ccccc3)C2=O)c1OC (centres undefined) | -3.5 | 10.8 | -1.2 | 0.3 | -34.3* | 1.9
Cc1noc(C)c1NC(=O)Nc1ccc2c(c1)C(=O)N([C@H](C)CO)C[C@@H](C)[C@H](CN(C)S(=O)(=O)c1ccc(F)cc1)O2 | 6.3 | -0.1[16.7 µM] | 86.4* | 9.6 | 2.5 | 3.2
CNc1nc2c(c(=O)n(C)c(=O)n2C)n1Cc1ccccc1 | 0.7 | 68.6* | · | 3.1 | · | 0.5
C[C@@H]1CN([C@H](C)CO)C(=O)c2cc(NC(=O)CCN3CCOCC3)ccc2O[C@H]1CN(C)Cc1ccc(-c2ccccc2)cc1 | · | -7.5[16.7 µM] | 3.1 | 4.0 | 1.0 | -4.9
O=[N+]([O-])c1cccc(NC(=S)N2CCc3ccccc3C2)c1 | 4.8 | -1.5 | -5.1 | · | -30.5* | ·
O=S(=O)(Cc1ccccc1)N1CC2(C1)[C@H](c1ccccc1)[C@@H](CO)N2CC1CCOCC1 | · | · | 26.6* | 0.1 | -3.1 | ·
CC(=O)n1cc([C@H]2C=C(C(=O)N3CCN(Cc4ccc5c(c4)OCO5)CC3)O[C@@H](OCc3ccc(CO)cc3)C2)c2ccccc21 | -9.6 | 20.9[16.7 µM] | 24.3* | 9.9 | -7.1 | -0.3
C[C@H](CO)N1C[C@H](C)[C@@H](CN(C)C(=O)c2ccncc2)OCCCC[C@H](C)Oc2ccc(NS(=O)(=O)c3cn(C)cn3)cc2C1=O | · | -12.9[16.7 µM] | -2.9 | 7.0 | 3.1 | 1.6
COc1ccc(NC(=O)Nc2ccc3c(c2)C(=O)N([C@H](C)CO)C[C@H](C)[C@H](CN(C)CC2CC2)OCCCC[C@H](C)O3)cc1 | -0.7 | 64.1*[16.7 µM] | 10.1 | 17.1 | 0.6 | 2.8
S=C(NCc1ccco1)N1CCN(c2nc(-c3ccc(Cl)cc3)cs2)CC1 | -8.7 | 24.1 | -4.4 | -17.6 | -23.7 | ·
O=C(C[C@H]1CC[C@@H]2[C@H](COC[C@H](O)CN2C(=O)c2ccccc2F)O1)N1CCN(c2ccccc2)CC1 | 6.6 | · | 5.3 | 2.5 | -1.5 | 2.3
CC(C)(C)c1ccc(OCCC(=O)Nc2ccc(N3CCOCC3)cc2N2CCOCC2)cc1 | -2.6 | 68.8* | 12.3 | · | -5.1 | 8.8
O=C(O)c1ccc(CNC(=O)C2CCCN2C(=O)OCc2ccccc2)cc1 (centres undefined) | -0.2 | 13.5 | 25.5* | · | 16.6 | 5.3
CCCNC(=O)C[C@@H]1CC[C@@H]2[C@H](COC[C@@H](O)CN2C(=O)Nc2ccccc2OC)O1 | -4.4 | · | 6.4 | -9.9 | 0.5 | 0.5
NC(=O)C1CCN(C2=C(NS(=O)(=O)c3ccc(Br)cc3)C(=O)c3ccccc3C2=O)CC1 | -13.3 | -5.1 | 0.6 | -1.7 | -30.9* | 2.5
CC(C)NC(=O)Nc1ccc2c(c1)C(=O)N([C@H](C)CO)C[C@@H](C)[C@H](CN(C)C(=O)Nc1ccc(C(F)(F)F)cc1)OCCCC[C@H](C)O2 | · | 74.7*[16.7 µM] | ? | -1.5 | -2.3 | -4.4
O=C(NCC(=O)N1CCN(c2ncccn2)CC1)c1ccccc1OC(F)F | -1.4 | 85.5* | -2.8 | 1.1 | -0.6 | 8.1
Cc1ccc(SCC(=O)NNC(=O)c2cncc(Br)c2)cc1 | -2.3 | -44.6 | 33.6* | -2.5 | 4.7 | 0.1
O=C(N/N=C/c1c[nH]c2ccc(Br)cc12)c1ccc2c(c1)OCO2 | 3.4 | -29.1 | 7.3 | 9.4 | -30.3* | ·
C(#Cc1ccccc1)C[N+]1(CC#Cc2ccccc2)CCCC1 | 4.1 | 15.3 | -3.2 | 1.3 | -44.5* | -7.9
CN1CC(c2ccccc2)Oc2ccccc2C1=S (centres undefined) | -2.7 | 2.3 | -0.3 | · | -36.2* | ·
Nc1ccccc1Nc1cc(-c2ccccc2)nn1-c1cccc(Cl)c1 | -1.1 | · | 20.3* | · | 3.4 | ·
C[C@@H]1CCCCO[C@@H](CN(C)Cc2ccc(C(=O)O)cc2)[C@H](C)CN([C@H](C)CO)C(=O)c2cc(NC(=O)c3ccccc3)ccc2O1 | -1.9 | -13.4[16.7 µM] | 78.7* | 12.9 | 3.0 | 5.4
C[C@@H]1CN([C@H](C)CO)C(=O)Cc2cc(NS(=O)(=O)c3cn(C)cn3)ccc2O[C@H]1CN(C)C(=O)Nc1ccc2c(c1)OCO2 | · | -11.8[16.7 µM] | 1.0 | 3.0 | 3.3 | 5.4
CCC(=O)N1C[C@@H](C)[C@@H](OC)CN(C)C(=O)c2cc(NC(=O)c3ccc(F)cc3)ccc2OC[C@@H]1C | 9.7 | 3.9[16.7 µM] | 17.1 | -14.0 | -2.6 | 1.4
O=C(CCCN1C(=O)/C(=C\c2ccccc2)SC1=S)N1CCOCC1 | 9.2 | -6.0 | -6.2 | 2.3 | -21.1* | -2.6
CN(C)CCCNC(=S)NCC(c1ccc(Cl)cc1Cl)c1c[nH]c2ccccc12 (centres undefined) | 9.4 | -0.6 | -4.0 | · | -58.5 | -0.6
C[C@H]1CCCCO[C@@H](CN(C)C(=O)c2ccccc2)[C@@H](C)CN([C@@H](C)CO)C(=O)c2cc(NC(=O)Nc3ccc(C(F)(F)F)cc3)ccc2O1 | · | 67.8*[16.7 µM] | -9.9 | -1.6 | 0.4 | -0.4
C[C@@H]1CN([C@@H](C)CO)C(=O)c2cc(-c3cccc(C#N)c3)cnc2O[C@H]1CN(C)Cc1ccc(F)cc1 | · | 2.7[16.7 µM] | 10.6 | -21.6 | 3.1 | 1.4
COc1ccc(S(=O)(=O)Nc2ccc3c(c2)C(=O)N([C@H](C)CO)C[C@H](C)[C@H](CN(C)Cc2ccc(C(=O)O)cc2)OCCCC[C@H](C)O3)cc1 | · | -25.1[16.7 µM] | 11.2 | 6.7 | 1.4 | 5.6
